From ChEMBL document CHEMBL4368918, “Structure-Based Design of Inhibitors Selective for Human Proteasome β2c or β2i Subunits” (J Med Chem, 2019)

Molecular target: T1, Proteasome subunit beta type-7 (Homo sapiens, UniProt Q99436)
T1 sequence (Q99436 whole entry): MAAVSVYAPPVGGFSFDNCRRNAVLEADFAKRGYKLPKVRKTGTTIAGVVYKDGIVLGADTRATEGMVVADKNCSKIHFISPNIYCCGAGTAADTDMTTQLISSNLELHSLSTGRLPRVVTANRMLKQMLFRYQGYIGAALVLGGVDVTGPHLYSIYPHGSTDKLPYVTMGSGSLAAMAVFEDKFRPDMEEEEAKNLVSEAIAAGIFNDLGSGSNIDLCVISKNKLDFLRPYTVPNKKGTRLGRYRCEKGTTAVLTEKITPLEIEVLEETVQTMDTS
Assay: Inhibition of 20S constitutive proteasome beta 2 trypsin-like activity in human RPMI8226 cell lysates after 1 hr by coomassie brilliant blue staining-based fluorescence assay
Format: subcellular, Lysate

Row | SMILES | IC50 [µM]
1 | CC(C)C[C@H](NC(=O)c1cnccn1)C(=O)N[C@@H](CC(C)C)C(=O)N[C@H](/C=C/S(C)(=O)=O)Cc1ccc(CN)cc1 | > 10

Molecular target: T2, Proteasome subunit beta type-9 (Homo sapiens, UniProt P28065)
T2 sequence (P28065 whole entry): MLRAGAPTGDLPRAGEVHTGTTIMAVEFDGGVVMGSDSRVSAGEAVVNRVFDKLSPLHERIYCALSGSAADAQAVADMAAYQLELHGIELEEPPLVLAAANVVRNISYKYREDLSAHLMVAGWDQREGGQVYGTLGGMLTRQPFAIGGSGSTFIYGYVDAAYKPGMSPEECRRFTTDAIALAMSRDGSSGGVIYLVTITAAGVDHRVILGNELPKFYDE
Assay: Inhibition of 20S immunoproteasome beta 1 in human RPMI8226 cell lysates after 1 hr by coomassie brilliant blue staining-based fluorescence assay
Format: subcellular, Lysate
How it was run: (§1)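 Living RPMI-8226 cells were grown in RPMI-1640 with 10% FCS. Cells at (5–8)×10⁵ cells/mL were exposed to inhibitor for 1 h at 37 °C, washed in PBS and lysed on ice for 1 h in digitonin/ATP buffer. Residual activity was read by cocktail-ABP labeling, SDS-PAGE and fluorescence densitometry relative to mock, with Coomassie staining correcting for loading. IC50 came from three independent experiments.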

Row | SMILES | IC50 [µM]
2 | CC(C)C[C@H](NC(=O)c1cnccn1)C(=O)N[C@@H](CC(C)C)C(=O)N[C@H](/C=C/S(C)(=O)=O)Cc1ccc(CN)cc1 | > 10
3 | CC(C)C[C@H](NC(=O)[C@H](Cc1ccccc1)N=[N+]=[N-])C(=O)N[C@@H](CO)C(=O)N[C@H](/C=C/S(C)(=O)=O)Cc1ccc(CN)cc1 | > 10

Molecular target: T2, Proteasome subunit beta type-9
Assay: Inhibition of 20S immunoproteasome beta 1 in human Raji cell lysates after 1 hr by competitive ABPP assay
Format: subcellular, Lysate
How it was run: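 Raji cells were sonicated in 3 volumes of Tris pH 7.5 lysis buffer containing DTT, MgCl₂, sucrose, 2 mM ATP and 0.05% digitonin. Lysate (5 μg protein, in buffer with 2 mM ATP and glycerol) was preincubated with inhibitor for 1 h at 37 °C, then with a cocktail of three fluorescent ABPs for 1 h. […] In-gel fluorescence densitometry was normalized to mock. IC50 came from the mean of three experiments.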

Row | SMILES | IC50 [µM]
4 | CC(C)C[C@H](NC(=O)c1cnccn1)C(=O)N[C@@H](CC(C)C)C(=O)N[C@H](/C=C/S(C)(=O)=O)Cc1ccc(CN)cc1 | > 100
5 | CC(C)C[C@H](NC(=O)[C@H](Cc1ccccc1)N=[N+]=[N-])C(=O)N[C@@H](CO)C(=O)N[C@H](/C=C/S(C)(=O)=O)Cc1ccc(CN)cc1 | > 100

Species: Homo sapiens
Assay: Selectivity ratio of IC50 for 20S constitutive proteasome beta 1 caspase-like activity in human Raji cell lysates to IC50 for 20S constitutive proteasome beta 2 trypsin-like activity in human Raji cells
Format: cell-based

Row | SMILES | Ratio IC50
6 | CC(C)C[C@H](NC(=O)c1cnccn1)C(=O)N[C@@H](CC(C)C)C(=O)N[C@H](/C=C/S(C)(=O)=O)Cc1ccc(CN)cc1 | > 600

Molecular target: T3, Proteasome subunit beta type-10 (Homo sapiens, UniProt P40306)
T3 sequence (P40306 whole entry): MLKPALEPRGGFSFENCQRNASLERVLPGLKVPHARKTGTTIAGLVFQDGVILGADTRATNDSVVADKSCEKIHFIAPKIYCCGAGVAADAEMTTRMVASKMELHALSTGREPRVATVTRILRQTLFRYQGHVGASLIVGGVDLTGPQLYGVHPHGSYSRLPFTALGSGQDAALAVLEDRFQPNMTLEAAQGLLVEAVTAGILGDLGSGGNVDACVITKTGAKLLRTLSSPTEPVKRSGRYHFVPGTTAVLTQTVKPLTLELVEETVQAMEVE
Assay: Inhibition of 20S immunoproteasome beta 2 (unknown origin) by cell based ABPP assay
How it was run: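 Living RPMI-8226 cells, (5–8) ×10^5 cells/mL, exposed to inhibitor 1 h at 37 °C, washed, lysed in digitonin buffer 1 h on ice; residual activity labelled with cocktail ABPs, SDS-PAGE in-gel fluorescence, bands divided by mock, Coomassie staining to correct loading. IC50 from mean of three independent experiments.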

Row | SMILES | IC50 [µM]
7 | CC(C)C[C@H](NC(=O)c1cnccn1)C(=O)N[C@@H](CC(C)C)C(=O)N[C@H](/C=C/S(C)(=O)=O)Cc1ccc(CN)cc1 | 6.5
8 | CC(C)C[C@H](NC(=O)[C@H](Cc1ccccc1)N=[N+]=[N-])C(=O)N[C@@H](CO)C(=O)N[C@H](/C=C/S(C)(=O)=O)Cc1ccc(CN)cc1 | 0.525

Molecular target: T4, Proteasome Macropain subunit MB1 (Homo sapiens, UniProt P28074)
T4 sequence (P28074 whole entry): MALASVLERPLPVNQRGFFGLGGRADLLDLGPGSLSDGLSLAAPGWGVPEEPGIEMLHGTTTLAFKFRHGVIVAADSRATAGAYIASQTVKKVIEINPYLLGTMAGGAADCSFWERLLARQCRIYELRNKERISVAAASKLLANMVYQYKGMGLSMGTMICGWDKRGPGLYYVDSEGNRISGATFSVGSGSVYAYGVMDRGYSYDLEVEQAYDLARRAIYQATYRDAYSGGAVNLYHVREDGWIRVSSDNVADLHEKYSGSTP
Assay: Inhibition of 20S constitutive proteasome beta 5 chymotrypsin-like activity in human RPMI8226 cell lysates after 1 hr by coomassie brilliant blue staining-based fluorescence assay
Format: subcellular, Lysate
How it was run: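 Cells at (5–8)×10⁵ cells/mL were exposed to inhibitor for 1 h at 37 °C, washed in PBS and lysed on ice for 1 h in digitonin/ATP buffer. Residual activity was read by cocktail-ABP labeling, SDS-PAGE and fluorescence densitometry relative to mock, with Coomassie staining correcting for loading. IC50 came from three independent experiments.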

Row | SMILES | IC50 [µM]
9 | CC(C)C[C@H](NC(=O)c1cnccn1)C(=O)N[C@@H](CC(C)C)C(=O)N[C@H](/C=C/S(C)(=O)=O)Cc1ccc(CN)cc1 | > 10
10 | CC(C)C[C@H](NC(=O)[C@H](Cc1ccccc1)N=[N+]=[N-])C(=O)N[C@@H](CO)C(=O)N[C@H](/C=C/S(C)(=O)=O)Cc1ccc(CN)cc1 | > 10

Molecular target: T5, Proteasome subunit beta type-8 (Homo sapiens, UniProt P28062)
T5 sequence (P28062 whole entry): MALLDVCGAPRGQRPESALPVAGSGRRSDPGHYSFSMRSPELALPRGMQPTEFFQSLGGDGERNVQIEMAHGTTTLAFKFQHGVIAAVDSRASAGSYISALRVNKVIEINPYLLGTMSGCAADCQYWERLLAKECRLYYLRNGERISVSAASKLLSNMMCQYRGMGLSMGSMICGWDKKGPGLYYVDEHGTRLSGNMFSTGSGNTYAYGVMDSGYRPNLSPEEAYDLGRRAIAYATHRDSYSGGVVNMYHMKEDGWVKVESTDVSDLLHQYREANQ
Assay: Inhibition of 20S immunoproteasome beta 5 in human Raji cell lysates after 1 hr by competitive ABPP assay
Format: subcellular, Lysate

Row | SMILES | IC50 [µM]
11 | CC(C)C[C@H](NC(=O)c1cnccn1)C(=O)N[C@@H](CC(C)C)C(=O)N[C@H](/C=C/S(C)(=O)=O)Cc1ccc(CN)cc1 | > 100
12 | CC(C)C[C@H](NC(=O)[C@H](Cc1ccccc1)N=[N+]=[N-])C(=O)N[C@@H](CO)C(=O)N[C@H](/C=C/S(C)(=O)=O)Cc1ccc(CN)cc1 | 2.2

Species: Homo sapiens
Assay: Selectivity ratio of IC50 for 20S immunoproteasome beta 2 in human Raji cell lysates to IC50 for 20S constitutive proteasome beta 2 trypsin-like activity in human Raji cells
Format: cell-based

Row | SMILES | Ratio IC50
13 | CC(C)C[C@H](NC(=O)c1cnccn1)C(=O)N[C@@H](CC(C)C)C(=O)N[C@H](/C=C/S(C)(=O)=O)Cc1ccc(CN)cc1 | 17

Species: Homo sapiens
Assay: Selectivity ratio of IC50 for 20S immunoproteasome beta 5 in human Raji cell lysates to IC50 for 20S constitutive proteasome beta 2 trypsin-like activity in human Raji cells
Format: cell-based

Row | SMILES | Ratio IC50
14 | CC(C)C[C@H](NC(=O)c1cnccn1)C(=O)N[C@@H](CC(C)C)C(=O)N[C@H](/C=C/S(C)(=O)=O)Cc1ccc(CN)cc1 | > 600

Molecular target: T6, Proteasome subunit beta type-6 (Homo sapiens, UniProt P28072)
T6 sequence (P28072 whole entry): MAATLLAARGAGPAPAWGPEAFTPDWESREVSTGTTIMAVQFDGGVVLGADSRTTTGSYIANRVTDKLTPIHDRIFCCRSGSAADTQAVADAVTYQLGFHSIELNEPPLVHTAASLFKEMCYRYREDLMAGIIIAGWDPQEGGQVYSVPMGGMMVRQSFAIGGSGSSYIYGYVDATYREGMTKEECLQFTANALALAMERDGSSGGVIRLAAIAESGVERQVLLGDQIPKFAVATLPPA
Assay: Inhibition of 20S constitutive proteasome beta 1 caspase-like activity in human Raji cell lysates after 1 hr by competitive ABPP assay
Format: subcellular, Lysate
How it was run: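 Raji cells were sonicated in 3 volumes of Tris pH 7.5 lysis buffer containing DTT, MgCl₂, sucrose, 2 mM ATP and 0.05% digitonin. Lysate (5 μg protein, in buffer with 2 mM ATP and glycerol) was preincubated with inhibitor for 1 h at 37 °C, then with a cocktail of three fluorescent ABPs for 1 h. In-gel fluorescence densitometry was normalized to mock. IC50 came from the mean of three experiments.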

Row | SMILES | IC50 [µM]
15 | CC(C)C[C@H](NC(=O)c1cnccn1)C(=O)N[C@@H](CC(C)C)C(=O)N[C@H](/C=C/S(C)(=O)=O)Cc1ccc(CN)cc1 | > 100
16 | CC(C)C[C@H](NC(=O)[C@H](Cc1ccccc1)N=[N+]=[N-])C(=O)N[C@@H](CO)C(=O)N[C@H](/C=C/S(C)(=O)=O)Cc1ccc(CN)cc1 | > 100

Molecular target: T3, Proteasome subunit beta type-10
Assay: Inhibition of 20S immunoproteasome beta 2 in human RPMI8226 cell lysates after 1 hr by coomassie brilliant blue staining-based fluorescence assay
Format: subcellular, Lysate

Row | SMILES | IC50 [µM]
17 | CC(C)C[C@H](NC(=O)c1cnccn1)C(=O)N[C@@H](CC(C)C)C(=O)N[C@H](/C=C/S(C)(=O)=O)Cc1ccc(CN)cc1 | > 10
18 | CC(C)C[C@H](NC(=O)[C@H](Cc1ccccc1)N=[N+]=[N-])C(=O)N[C@@H](CO)C(=O)N[C@H](/C=C/S(C)(=O)=O)Cc1ccc(CN)cc1 | > 10

Molecular target: T4, Proteasome Macropain subunit MB1
Assay: Inhibition of 20S constitutive proteasome beta 5 chymotrypsin-like activity in human Raji cell lysates after 1 hr by competitive ABPP assay
Format: subcellular, Lysate

Row | SMILES | IC50 [µM]
19 | CC(C)C[C@H](NC(=O)c1cnccn1)C(=O)N[C@@H](CC(C)C)C(=O)N[C@H](/C=C/S(C)(=O)=O)Cc1ccc(CN)cc1 | > 100
20 | CC(C)C[C@H](NC(=O)[C@H](Cc1ccccc1)N=[N+]=[N-])C(=O)N[C@@H](CO)C(=O)N[C@H](/C=C/S(C)(=O)=O)Cc1ccc(CN)cc1 | 1.4

Species: Homo sapiens
Assay: Selectivity ratio of IC50 for 20S constitutive proteasome beta 5 chymotrypsin-like activity in human Raji cell lysates to IC50 for 20S constitutive proteasome beta 2 trypsin-like activity in human Raji cells
Format: cell-based

Row | SMILES | Ratio IC50
21 | CC(C)C[C@H](NC(=O)c1cnccn1)C(=O)N[C@@H](CC(C)C)C(=O)N[C@H](/C=C/S(C)(=O)=O)Cc1ccc(CN)cc1 | > 600

Molecular target: T3, Proteasome subunit beta type-10
Assay: Inhibition of 20S immunoproteasome beta 2 in human Raji cell lysates after 1 hr by competitive ABPP assay
Format: subcellular, Lysate

Row | SMILES | IC50 [µM]
22 | CC(C)C[C@H](NC(=O)c1cnccn1)C(=O)N[C@@H](CC(C)C)C(=O)N[C@H](/C=C/S(C)(=O)=O)Cc1ccc(CN)cc1 | 2.9
23 | CC(C)C[C@H](NC(=O)[C@H](Cc1ccccc1)N=[N+]=[N-])C(=O)N[C@@H](CO)C(=O)N[C@H](/C=C/S(C)(=O)=O)Cc1ccc(CN)cc1 | 0.23

Molecular target: T5, Proteasome subunit beta type-8
Assay: Inhibition of 20S immunoproteasome beta 5 in human RPMI8226 cell lysates after 1 hr by coomassie brilliant blue staining-based fluorescence assay
Format: subcellular, Lysate
How it was run: as §1

Row | SMILES | IC50 [µM]
24 | CC(C)C[C@H](NC(=O)c1cnccn1)C(=O)N[C@@H](CC(C)C)C(=O)N[C@H](/C=C/S(C)(=O)=O)Cc1ccc(CN)cc1 | > 10
25 | CC(C)C[C@H](NC(=O)[C@H](Cc1ccccc1)N=[N+]=[N-])C(=O)N[C@@H](CO)C(=O)N[C@H](/C=C/S(C)(=O)=O)Cc1ccc(CN)cc1 | > 10

Species: Homo sapiens
Assay: Selectivity ratio of IC50 for 20S immunoproteasome beta 2 (unknown origin) to IC50 for 20S constitutive proteasome beta 2 trypsin-like activity (unknown origin)

Row | SMILES | Ratio IC50
26 | CC(C)C[C@H](NC(=O)c1cnccn1)C(=O)N[C@@H](CC(C)C)C(=O)N[C@H](/C=C/S(C)(=O)=O)Cc1ccc(CN)cc1 | 40

Species: Homo sapiens
Assay: Selectivity ratio of IC50 for 20S immunoproteasome beta 1 in human Raji cell lysates to IC50 for 20S constitutive proteasome beta 2 trypsin-like activity in human Raji cells
Format: cell-based

Row | SMILES | Ratio IC50
27 | CC(C)C[C@H](NC(=O)c1cnccn1)C(=O)N[C@@H](CC(C)C)C(=O)N[C@H](/C=C/S(C)(=O)=O)Cc1ccc(CN)cc1 | > 600
